The target in series [1] is T1, Broad substrate specificity ATP-binding cassette transporter ABCG2 (Homo sapiens, UniProt Q9UNQ0).
T1 sequence (Q9UNQ0 whole entry): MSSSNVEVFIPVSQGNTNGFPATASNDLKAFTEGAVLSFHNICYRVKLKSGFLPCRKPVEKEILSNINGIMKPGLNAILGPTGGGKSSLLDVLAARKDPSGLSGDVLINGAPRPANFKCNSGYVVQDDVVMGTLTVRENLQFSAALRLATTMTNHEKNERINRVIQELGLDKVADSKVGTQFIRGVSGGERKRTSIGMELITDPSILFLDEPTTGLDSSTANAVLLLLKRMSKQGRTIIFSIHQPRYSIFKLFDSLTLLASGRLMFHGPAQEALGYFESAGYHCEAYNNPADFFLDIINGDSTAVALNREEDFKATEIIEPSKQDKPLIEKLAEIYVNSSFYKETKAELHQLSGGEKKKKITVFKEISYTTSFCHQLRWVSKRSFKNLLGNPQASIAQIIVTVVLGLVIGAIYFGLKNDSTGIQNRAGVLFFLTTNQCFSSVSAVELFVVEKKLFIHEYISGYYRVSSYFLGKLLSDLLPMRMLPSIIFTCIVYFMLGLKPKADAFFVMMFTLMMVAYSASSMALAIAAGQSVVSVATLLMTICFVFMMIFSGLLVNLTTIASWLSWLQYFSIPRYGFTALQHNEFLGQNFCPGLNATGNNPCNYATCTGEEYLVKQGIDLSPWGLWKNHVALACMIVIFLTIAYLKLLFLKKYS
Nature of the series: Inhibition of ABCG2 (unknown origin).

A further series concerns MDCK-II. Nature of the series: Potentiation of SN-38-induced cytotoxicity in MDCK2 cells assessed as decrease in cell viability at 0.01 to 0.1 uM after 72 hrs by MTT assay. The series is classed as functional, cell-based. Conditions: Canis lupus familiaris. An outline of the steps: (§1)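 SN-38 dose-response curves in MDCK II BCRP cells (canine kidney line stably transfected with human ABCG2 C-terminally fused to GFP) and parental MDCK II wild-type cells. Modulator was present at a final 0.01 or 0.1 µM. Cells were seeded at 3 x 10³ per well, attached 6 h, then exposed 72 h. MTT was read at 570 nm minus 690 nm. Data were normalized and fitted with variable-slope sigmoidal regression.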

In series [2] the target is T1, Broad substrate specificity ATP-binding cassette transporter ABCG2. Nature of the series: Inhibition of human C-terminal GFP-tagged ABCG2 expressed in MDCK2 cells using pheophorbide A as substrate preincubated for 20 mins followed by substrate addition measured after 120 mins by flow cytometry. The series is classed as cell-based, MDCK-II. The essentials:
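MDCK II BCRP cells, about 45,000/well in KHB, preincubated with compound for 20 min at 37 °C, 5% CO2. Pheophorbide A added (5 µM solution), then 120 min to steady state. Flow cytometry: excitation 488 nm, emission >670 nm (FL3); GFP in FL1. IC50 from 4-parameter logistic fit; duplicates.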
(In general: A flow cytometer gives signals particle by particle.)

Series [3] shares this target. The series is described as follows: Non-competitive inhibition of human C-terminal GFP-tagged ABCG2 expressed in MDCK2 cells using pheophorbide A as substrate preincubated for 20 mins followed by substrate addition measured after 120 mins by Lineweaver-Burk plot analysis. The series is classed as cell-based. Conditions: mdck-ii, 2 h. The essentials: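 Pheophorbide A accumulation in MDCK II BCRP cells with substrate at 0.2, 0.4, 0.5, 1.0, 1.5 and 2.0 μM. Inhibitor at 0, 0.031, 0.1, 0.18, 0.31 and 0.56 μM. Transport velocities analyzed by Lineweaver-Burk linearization; inhibition type assigned from changes in KM and Vmax.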

Series [4] shares this target. Nature of the series: Induction of vanadate-sensitive ATPase activity of recombinant human ABCG2 expressed in baculovirus infected Sf9 cell membrane assessed as increase in inorganic phosphate production up to 1 uM after 20 mins by colorimetry. Conditions: sf9, 20 min. The essentials: (§2)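 Sf9 membranes from cells infected with baculovirus carrying human wild-type ABCG2, cholesterol-loaded; protein by BCA. Buffer: 40 mM MOPS-Tris pH 7.0, 50 mM KCl, 2 mM DTT, 500 µM EGTA-Tris, 5 mM azide, 1 mM ouabain, 10 µg protein. Reaction started with 3.3 mM MgATP, 20 min at 37 °C. Basal activity with 1 mM orthovanadate; 1 µM quercetin and 1 µM Ko143 as references. Pi by molybdate/ascorbate at 880 nm against K2HPO4 standard; triplicates.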

Series [5] has the same target. Nature of the series: Inhibition of vanadate-sensitive ATPase activity of recombinant human ABCG2 expressed in baculovirus infected Sf9 cell membrane assessed as decrease in inorganic phosphate production at >1 uM after 20 mins by colorimetry. Conditions: sf9, 20 min. The essentials: as §2
Series [6] addresses T2, ATP-dependent translocase ABCB1 (Homo sapiens, UniProt P08183). The series is described as follows: Inhibition of ABCB1 in human A2780/ADR cells incubated for 30 mins measured up to 3600 secs with time intervals of 60 secs by calcein accumulation assay. The series is classed as cell-based.
The target of series [7] is Multidrug resistance-associated protein 1 (Homo sapiens, UniProt P33527). Nature of the series: Inhibition of ABCC1 in human H69AR cells at 10 uM incubated for 30 mins measured up to 3600 secs with time intervals of 60 secs by calcein accumulation assay. The series is classed as cell-based. The essentials:
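Calcein AM assay in ABCC1-overexpressing H69AR cells, about 30,000/well, 30 min preincubation with compound at 10 μM. Calcein AM (1.25 µM solution) added; fluorescence at ex 485/em 520 nm every 60 s up to 3600 s at 37 °C.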

The nature of series [8]: Cytotoxicity against MDCK2 cells assessed as reduction in cell viability after 72 hrs by MTT assay. The series is classed as cell-based, Canis lupus familiaris, MDCK-II. Conditions: dog. The essentials:
(§3)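 Seeding 3 x 10³ cells/well, 6 h attachment at 37 °C, 5% CO2, then compound for 72 h. Controls: 10% DMSO (positive), medium (negative). MTT 5 mg/ml stock for 1 h; formazan in DMSO; A570, background 690 nm. Normalized to control; GI50 from variable-slope sigmoidal fit.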
For orientation: Tetrazolium assays rely on reduction of a dye to a coloured formazan, in cell work by metabolically active cells.

A short description of series [9]: Cytotoxicity against MDCK2 cells expressing human C-terminal GFP-tagged ABCG2 assessed as reduction in cell viability after 72 hrs by MTT assay. The series is classed as ADME, cell-based, Canis lupus familiaris, MDCK-II. Conditions: dog. An outline of the steps:
as §3

A further series relates to ABCG2. The series is described as follows: Therapeutic ratio of GI50 for MDCK2 cells expressing human C-terminal GFP-tagged ABCG2 to IC50 for human C-terminal GFP-tagged ABCG2 expressed in MDCK2 cells. The series is classed as ADME, cell-based. Conditions: dog, read-out: TI. An outline of the steps: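 Ratio of GI50 from a 72 h MTT assay in MDCK II BCRP cells to IC50 from the pheophorbide A assay in the same cells.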

Series [10] has as its target T1, Broad substrate specificity ATP-binding cassette transporter ABCG2. Nature of the series: Inhibition of human C-terminal GFP-tagged ABCG2 expressed in MDCK2 cells assessed as SN-38-induced cytotoxicity by measuring cell viability at 0.01 to 0.1 uM after 72 hrs by MTT assay. The series is classed as cell-based. Conditions: mdck-ii. An outline of the steps:
as §1

The target in the next series is ABCB1 (P-glycoprotein) (Homo sapiens, UniProt P08183). The series is described as follows: Inhibition of ABCB1 in human A2780/ADR cells at 10 uM incubated for 30 mins measured up to 3600 secs with time intervals of 60 secs by calcein accumulation assay relative to cyclosporine A. The series is classed as cell-based. Conditions: probe calcein, read-out: Imax. The essentials:
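A2780adr cells, about 30,000/well, preincubated with compound for 30 min. Calcein AM then added (1.25 µM solution); fluorescence (ex 485/em 520 nm) read every 60 s to 3600 s at 37 °C. […] IC50 by four-parameter logistic fit, variable slope.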

Series [11] deals with MCF7. The series is described as follows: Drug uptake in human MCF7 cells at 10 uM after 2 hrs by confocal laser scanning microscopic analysis. The series is classed as ADME, cell-based. Conditions: mcf7, 2 h. An outline of the steps: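 Parental MCF-7 cells, 1 x 10^5 seeded in dishes for 48 h to 50-60% confluence, then exposed to 10 µM compound for 2 h. Supernatant replaced with KHB; confocal imaging at 37 °C, excitation 405 nm, emission 425-475 nm.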

For series [12], the target named is T1, Broad substrate specificity ATP-binding cassette transporter ABCG2. The series is described as follows: Inhibition of ABCG2 in human MCF7/MX cells assessed as intracellular pheophorbide A accumulation at 10 uM after 2 hrs by confocal laser scanning microscopic analysis. The series is classed as cell-based. An outline of the steps: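 MCF-7 MX cells (ABCG2-overexpressing; 0.1 µM mitoxantrone every 10 passages) incubated with pheophorbide A together with compound for 2 h. Imaged by confocal laser scanning microscopy at 37 °C after replacing the medium with KHB.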

The subject of series [13] is MCF7. Nature of the series: Drug uptake in human MCF7 cells up to 60 mins by fluorescence spectroscopic analysis. The series is classed as ADME, cell-based. Conditions: mcf7, 1 h. An outline of the steps:
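Parental MCF-7 cells, 1 x 10^6 per 4.5 ml KHB, incubated with compound for varying times […]. After a KHB wash, intracellular fluorescence was read in a fluorescence spectrometer.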

Series [14] has as its target T2, ATP-dependent translocase ABCB1. Nature of the series: Inhibition of ABCB1 mediated efflux in human MCF7/DX1 cells assessed as intracellular rhodamine-123 accumulation after 30 to 40 mins by flow cytometry. The series is classed as cell-based.

Calls of active or inactive are those of the source. No cut-off for these calls is given here.

T2 sequence (P08183 whole entry): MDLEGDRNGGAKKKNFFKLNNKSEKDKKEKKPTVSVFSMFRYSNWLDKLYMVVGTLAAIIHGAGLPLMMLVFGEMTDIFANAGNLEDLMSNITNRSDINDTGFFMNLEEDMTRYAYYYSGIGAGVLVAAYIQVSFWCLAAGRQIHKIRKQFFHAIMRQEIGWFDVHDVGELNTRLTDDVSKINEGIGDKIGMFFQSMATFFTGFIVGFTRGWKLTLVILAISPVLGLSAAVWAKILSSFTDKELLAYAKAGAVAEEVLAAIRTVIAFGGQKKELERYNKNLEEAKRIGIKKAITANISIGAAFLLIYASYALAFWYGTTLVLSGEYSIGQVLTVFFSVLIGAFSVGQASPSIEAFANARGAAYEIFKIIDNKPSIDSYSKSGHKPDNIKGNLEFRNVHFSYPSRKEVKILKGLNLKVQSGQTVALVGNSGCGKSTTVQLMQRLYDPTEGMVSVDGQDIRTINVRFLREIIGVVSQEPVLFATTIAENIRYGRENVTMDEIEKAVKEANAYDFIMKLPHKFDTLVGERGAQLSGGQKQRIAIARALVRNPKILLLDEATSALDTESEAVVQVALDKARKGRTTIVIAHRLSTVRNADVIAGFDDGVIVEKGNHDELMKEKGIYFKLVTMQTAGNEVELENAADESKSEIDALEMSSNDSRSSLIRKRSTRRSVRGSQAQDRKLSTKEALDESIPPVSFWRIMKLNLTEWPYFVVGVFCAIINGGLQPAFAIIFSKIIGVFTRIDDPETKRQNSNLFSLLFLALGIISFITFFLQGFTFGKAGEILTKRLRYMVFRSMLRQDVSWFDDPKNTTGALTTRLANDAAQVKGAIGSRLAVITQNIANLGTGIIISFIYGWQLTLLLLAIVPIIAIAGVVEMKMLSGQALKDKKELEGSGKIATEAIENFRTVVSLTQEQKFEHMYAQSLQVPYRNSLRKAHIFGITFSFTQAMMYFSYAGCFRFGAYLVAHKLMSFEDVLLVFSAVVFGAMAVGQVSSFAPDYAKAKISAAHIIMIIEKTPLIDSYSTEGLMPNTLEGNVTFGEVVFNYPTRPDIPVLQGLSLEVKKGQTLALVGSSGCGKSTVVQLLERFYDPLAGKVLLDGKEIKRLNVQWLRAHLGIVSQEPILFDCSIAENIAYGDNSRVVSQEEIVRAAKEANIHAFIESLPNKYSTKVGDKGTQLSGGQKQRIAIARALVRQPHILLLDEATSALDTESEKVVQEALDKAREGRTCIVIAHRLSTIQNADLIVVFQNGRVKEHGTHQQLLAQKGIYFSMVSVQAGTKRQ
Sequence of ABCB1 (P-glycoprotein) (P08183 whole entry): as above
Sequence of Multidrug resistance-associated protein 1 (P33527 whole entry): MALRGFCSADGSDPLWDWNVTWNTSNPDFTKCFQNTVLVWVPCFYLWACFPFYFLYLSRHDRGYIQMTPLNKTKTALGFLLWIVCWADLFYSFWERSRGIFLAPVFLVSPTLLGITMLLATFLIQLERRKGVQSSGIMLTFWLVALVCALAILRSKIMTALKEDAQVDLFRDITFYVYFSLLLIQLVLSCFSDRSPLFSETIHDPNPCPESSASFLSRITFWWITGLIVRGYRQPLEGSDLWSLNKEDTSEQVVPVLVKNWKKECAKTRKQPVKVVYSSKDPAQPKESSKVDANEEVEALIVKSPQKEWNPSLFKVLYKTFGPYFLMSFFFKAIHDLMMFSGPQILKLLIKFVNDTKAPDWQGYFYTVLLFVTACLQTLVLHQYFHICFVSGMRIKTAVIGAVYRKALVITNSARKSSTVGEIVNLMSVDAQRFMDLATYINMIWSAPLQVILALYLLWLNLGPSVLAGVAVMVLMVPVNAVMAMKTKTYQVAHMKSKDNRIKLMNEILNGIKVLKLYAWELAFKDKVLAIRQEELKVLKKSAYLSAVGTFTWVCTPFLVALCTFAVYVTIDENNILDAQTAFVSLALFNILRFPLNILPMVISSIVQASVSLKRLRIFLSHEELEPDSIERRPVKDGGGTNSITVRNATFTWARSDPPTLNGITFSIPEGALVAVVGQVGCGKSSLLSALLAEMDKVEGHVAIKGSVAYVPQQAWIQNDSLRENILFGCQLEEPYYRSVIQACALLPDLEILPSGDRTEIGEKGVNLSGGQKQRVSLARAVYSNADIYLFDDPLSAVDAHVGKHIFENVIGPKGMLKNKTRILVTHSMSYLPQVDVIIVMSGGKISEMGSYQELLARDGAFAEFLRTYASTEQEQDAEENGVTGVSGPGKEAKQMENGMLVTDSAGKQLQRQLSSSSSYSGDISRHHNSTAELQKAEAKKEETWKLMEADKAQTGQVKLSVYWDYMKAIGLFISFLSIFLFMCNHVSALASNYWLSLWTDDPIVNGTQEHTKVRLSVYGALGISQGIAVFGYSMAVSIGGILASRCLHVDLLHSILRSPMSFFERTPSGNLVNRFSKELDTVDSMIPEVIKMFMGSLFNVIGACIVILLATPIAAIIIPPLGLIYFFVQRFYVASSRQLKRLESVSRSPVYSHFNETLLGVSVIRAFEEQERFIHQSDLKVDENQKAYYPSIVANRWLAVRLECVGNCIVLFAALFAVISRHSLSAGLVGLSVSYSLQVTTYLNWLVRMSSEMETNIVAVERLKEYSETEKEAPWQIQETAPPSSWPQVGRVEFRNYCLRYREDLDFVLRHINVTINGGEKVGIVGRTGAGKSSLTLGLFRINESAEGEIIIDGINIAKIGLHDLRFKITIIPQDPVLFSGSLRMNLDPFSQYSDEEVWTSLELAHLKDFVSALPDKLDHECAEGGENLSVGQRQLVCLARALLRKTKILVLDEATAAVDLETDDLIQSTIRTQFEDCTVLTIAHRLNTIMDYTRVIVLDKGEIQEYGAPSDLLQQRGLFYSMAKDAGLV

As usually defined, the IC50 is the midpoint of a concentration-inhibition curve. `COc1ccc(/C=C/C(=O)c2ccc(OC)c(OC)c2)cc1OC` returned an IC50 in [1] of 5.12 µM.
One may read the GI50 as the concentration giving 50% growth inhibition. In the case of `COc1ccc(/C=C/C(=O)c2ccc(Nc3nc(-c4ccc(OC)c(OC)c4)nc4ccccc34)cc2)cc1OC`, the result in the series with MDCK-II was Active. The IC50 in series [2] is 0.19 µM; in series [6], 14.9 µM. Also, the “inhibition (INH)” value is reported as “Active” in series [3], “Active” in [5], “Not Active” in [7] and “Active” in series [10]. Moreover, in [4], the result was Active. Also, the GI50 at 72 h came out at 132 µM in series [8] and 92.9 µM in [9]. For the same molecule, in the series on ABCG2, the selectivity ratio was found to be 489.
In the case of `COc1ccc(/C=C/C(=O)c2ccc(Nc3ncnc4ccccc34)cc2)cc1OC`, the IC50 in series [2] was 0.84 µM; in series [6], 2.34 µM. Also, the inhibition at 30 min, 10 µM at ABCB1 (P-glycoprotein) was 61%. Also, the Drug uptake result with MCF7 [11] and in the series with MCF7 [13] was “Active” each time. For the same molecule, the “inhibition (INH)” value in series [12] is “Active”.
Regarding `COc1ccc2c3c1O[C@H]1C[C@@H](OC(=O)CCCCCCCCC(=O)O[C@H]4C=C[C@@]56CN(C)CCc7ccc(OC)c(c75)O[C@H]6C4)C=C[C@@]31CN(C)CC2`, the IC50 in [14] was 0.8 µM.

Values taken from ChEMBL document CHEMBL3808298, “The combination of quinazoline and chalcone moieties leads to novel potent heterodimeric modulators of breast cancer resistance protein (BCRP/ABCG2)” (Eur J Med Chem, 2016).
